Tests used:
[1] = tested on: CCRF-CEM; assay: Cytotoxicity against human CCRF-CEM cells after 48 hrs by SRB assay; assay type: functional
Outline: (§1)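 NCI-60 five-dose screen at 10−8 to 10−4 M. Cells were plated at 5,000–40,000/well in RPMI 1640 with 5% FBS and 2 mM L-glutamine, then preincubated 24 h, and time-zero plates were TCA-fixed. Compound was added from DMSO stocks and exposed 48 h at 37 °C. Cells were TCA-fixed, SRB-stained, and read at 515 nm. LC50 is the concentration halving the cell population through cell death.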

[2] = tested on: MOLT-4; assay: Cytotoxicity against human MOLT4 cells after 48 hrs by SRB assay; assay type: functional; details: MOLT-4, 48 h; outline: as §1
[3] = tested on: RPMI-8226; assay: Cytotoxicity against human RPMI8226 cells after 48 hrs by SRB assay; assay type: functional; details: RPMI-8226, 48 h; outline: as §1
[4] = tested on: HOP-62; assay: Cytotoxicity against human HOP62 cells after 48 hrs by SRB assay; assay type: functional; details: HOP-62, 48 h; outline: as §1
[5] = tested on: NCI-H226; assay: Cytotoxicity against human NCI-H226 cells after 48 hrs by SRB assay; assay type: functional; details: NCI-H226, 48 h; outline: as §1
[6] = tested on: NCI-H23; assay: Cytotoxicity against human NCI-H23 cells after 48 hrs by SRB assay; assay type: functional; details: NCI-H23, 48 h; outline: as §1
[7] = tested on: HCC 2998; assay: Cytotoxicity against human HCC2998 cells after 48 hrs by SRB assay; assay type: functional; details: HCC 2998, 48 h; outline: as §1
[8] = tested on: HCT-116; assay: Cytotoxicity against human HCT116 cells after 48 hrs by SRB assay; assay type: functional; details: HCT-116, 48 h; outline: as §1
[9] = tested on: HCT-15; assay: Cytotoxicity against human HCT15 cells after 48 hrs by SRB assay; assay type: functional; details: HCT-15, 48 h; outline: as §1
[10] = tested on: HT-29; assay: Cytotoxicity against human HT-29 cells after 48 hrs by SRB assay; assay type: functional; details: HT-29, 48 h; outline: as §1
[11] = tested on: KM12; assay: Cytotoxicity against human KM12 cells after 48 hrs by SRB assay; assay type: functional; details: KM12, 48 h; outline: as §1
[12] = tested on: SF-268; assay: Cytotoxicity against human SF268 cells after 48 hrs by SRB assay; assay type: functional; details: SF-268, 48 h; outline: as §1
[13] = tested on: SF-295; assay: Cytotoxicity against human SF295 cells after 48 hrs by SRB assay; assay type: functional; details: SF-295, 48 h; outline: as §1
[14] = tested on: U-251; assay: Cytotoxicity against human U251 cells after 48 hrs by SRB assay; assay type: functional; details: U-251, 48 h
Outline: (§2)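 NCI-60 screen: cells grown in RPMI 1640 with 5% FBS and 2 mM L-glutamine, plated at 5,000–40,000 cells/well by doubling time, and preincubated 24 h at 37 °C before drug. Drug was diluted from DMSO stock and given at five concentrations, 10−4 to 10−8 M, for 48 h. Cells fixed with cold TCA, SRB stained, OD read at 515 nm against time-zero and vehicle plates. LC50 taken as the concentration that halves cell population through cell death.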

[15] = tested on: LOX IMVI; assay: Cytotoxicity against human LOXIMVI cells after 48 hrs by SRB assay; assay type: functional; outline: as §1
[16] = tested on: SK-MEL-2; assay: Cytotoxicity against human SK-MEL-2 cells after 48 hrs by SRB assay; assay type: functional; details: SK-MEL-2, 48 h; outline: as §1
[17] = tested on: UACC-62; assay: Cytotoxicity against human UACC62 cells after 48 hrs by SRB assay; assay type: functional; details: UACC-62, 48 h; outline: as §2
[18] = tested on: OVCAR-3; assay: Cytotoxicity against human OVCAR3 cells after 48 hrs by SRB assay; assay type: functional; details: OVCAR-3, 48 h; outline: as §1
[19] = tested on: OVCAR-5; assay: Cytotoxicity against human OVCAR5 cells after 48 hrs by SRB assay; assay type: functional; details: OVCAR-5, 48 h; outline: as §1
[20] = tested on: OVCAR-8; assay: Cytotoxicity against human OVCAR8 cells after 48 hrs by SRB assay; assay type: functional; details: OVCAR-8, 48 h; outline: as §1
[21] = Cytotoxicity against human NCI-ADR-RES cells after 48 hrs by SRB assay; assay type: functional; outline: as §1
[22] = tested on: RXF 393; assay: Cytotoxicity against human RXF393 cells after 48 hrs by SRB assay; assay type: functional; details: RXF 393, 48 h; outline: as §1
[23] = tested on: SN12C; assay: Cytotoxicity against human SN12C cells after 48 hrs by SRB assay; assay type: functional; outline: as §1
[24] = tested on: MCF7; assay: Cytotoxicity against human MCF7 cells after 48 hrs by SRB assay; assay type: functional; details: MCF7, 48 h
Outline: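 NCI-60 screen: cells in RPMI 1640 with 5% FBS and 2 mM L-glutamine, preincubated 24 h at 37 °C. Compound was then added for 48 h at five concentrations (10−4 to 10−8 M). Cells were fixed with cold TCA and stained with 0.4% SRB in 1% acetic acid, and OD read at 515 nm. GI50 is the concentration halving net protein increase versus control.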

[25] = tested on: MDA-MB-231; assay: Cytotoxicity against human MDA-MB-231 cells after 48 hrs by SRB assay; assay type: functional; details: MDA-MB-231, 48 h; outline: as §1
[26] = tested on: T47D; assay: Cytotoxicity against human T47D cells after 48 hrs by SRB assay; assay type: functional; outline: as §2
[27] = tested on: MDA-MB-468; assay: Cytotoxicity against human MDA-MB-468 cells after 48 hrs by SRB assay; assay type: functional; details: MDA-MB-468, 48 h; outline: as §1
[28] = Antileukemic activity against human M9-ENL1 cells after 24 hrs by annexin V/7-AAD staining-based flow cytometric analysis; assay type: functional, cell-based
Outline: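 M9-ENL1 cells in alpha-MEM with 5% human plasma, 20% FBS, SCF, IL-3, IL-7 and FLT3. Drug came from a DMSO stock diluted in PBS (≤0.5% DMSO final), for 24 h over 0.5-10 μM. Cells negative for both annexin V and 7-AAD were taken as non-apoptotic and normalized to vehicle. EC50 read from dose-response curves, triplicate.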

[29] = Antileukemic activity against human AML03 cells after 24 hrs by annexin V/7-AAD staining-based flow cytometric analysis; assay type: functional, cell-based
Outline: (§3)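 Primary AML specimens from consenting donors, isolated by Ficoll-Paque gradient and sometimes cryopreserved. Cells were held 1 h in serum-free IMDM with 20% BIT 9500, LDL and β-mercaptoethanol before drug (DMSO stock diluted in PBS, ≤0.5% DMSO final). Exposure was 24 h over 0.5-10 μM. Annexin V/7-AAD double-negative cells, normalized to vehicle, gave the EC50. Run in triplicate.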

[30] = Antileukemic activity against human AML05 cells after 24 hrs by annexin V/7-AAD staining-based flow cytometric analysis; assay type: functional, cell-based; outline: as §3
[31] = read-out: LC50 (the source's name)

C=C1C(=O)O[C@H]2[C@H]1CC/C(COC(=O)NCCCCNC(=O)OC/C1=C/CC[C@@]3(C)O[C@H]3[C@H]3OC(=O)C(=C)[C@@H]3CC1)=C\CC[C@@]1(C)O[C@@H]21
GI50 [1]: 0.27 µM | CC50 [1, 31]: > 100 µM | GI50 [2]: 1.47 µM | CC50 [2, 31]: > 100 µM | GI50 [3]: 0.54 µM | CC50 [3, 31]: > 100 µM | GI50 [4]: 3.84 µM | CC50 [4, 31]: 46.1 µM | GI50 [5]: 11.4 µM | CC50 [5, 31]: 81.6 µM | GI50 [6]: 2.18 µM | CC50 [6, 31]: 30.4 µM | GI50 [7]: 2.35 µM | CC50 [7, 31]: 9.73 µM | GI50 [8]: 1.12 µM | CC50 [8, 31]: 6.19 µM | GI50 [9]: 5.61 µM | CC50 [9, 31]: 56.3 µM | GI50 [10]: 0.6 µM | CC50 [10, 31]: > 100 µM | GI50 [11]: 3.18 µM | CC50 [11, 31]: 43.3 µM | GI50 [12]: 3.18 µM | CC50 [12, 31]: 51 µM | GI50 [13]: 13 µM | CC50 [13, 31]: 57.7 µM | GI50 [14]: 2.94 µM | CC50 [14, 31]: 33.3 µM | GI50 [15]: 0.51 µM | CC50 [15, 31]: 5.15 µM | GI50 [16]: 1.77 µM | CC50 [16, 31]: 29.3 µM | GI50 [17]: 0.75 µM | CC50 [17, 31]: 7.06 µM | GI50 [18]: 0.69 µM | CC50 [18, 31]: 4.76 µM | GI50 [19]: 1.75 µM | CC50 [19, 31]: 7.79 µM | GI50 [20]: 2.18 µM | CC50 [20, 31]: 40.2 µM | GI50 [21]: 37.7 µM | CC50 [21, 31]: > 100 µM | GI50 [22]: 1.44 µM | CC50 [22, 31]: 7.84 µM | GI50 [23]: 2.75 µM | CC50 [23, 31]: 39.5 µM | GI50 [24]: 0.38 µM | GI50 [25]: 1.53 µM | LC50 [25]: 6.83 µM | GI50 [26]: 1.51 µM | CC50 [26, 31]: > 100 µM | GI50 [27]: 0.42 µM | LC50 [27]: 7.76 µM | EC50 [28]: 1.5 µM | EC50 [29]: 7.3 µM | EC50 [30]: 2 µM

Source: ChEMBL document CHEMBL3632581, “Dimers of Melampomagnolide B Exhibit Potent Anticancer Activity against Hematological and Solid Tumor Cells” (J Med Chem, 2015)
